Data reported in ChEMBL document CHEMBL1153848, “Design and synthesis of azolopyrimidoquinolines, pyrimidoquinazolines as anti-oxidant, anti-inflammatory and analgesic activities” (2009).
The source made the active and inactive calls.

Tests used:
[1] = Antioxidant activity in Sprague-Dawley rat erythrocytes assessed as peroxyl radical-induced hemolysis after 1 hr; assay type: functional, Erythrocyte
[2] = Antioxidant activity assessed as ABTS radical scavenging activity at 2 mM; assay type: functional
Method in brief: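 ABTS radical scavenging, read as the fall in colour absorbance after MeOH/phosphate buffer (1:1) is added. % inhibition = (A_control − A_test)/A_control × 100. The negative control uses MeOH/phosphate buffer (1:1) in place of compound, the blank omits ABTS, and ascorbic acid is the positive control.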

Brain = experiment: Antioxidant activity in Sprague-Dawley rat brain assessed as inhibition of lipid peroxidation; assay type: functional, tissue-based
Kidney = experiment: Antioxidant activity in Sprague-Dawley rat kidney assessed as inhibition of lipid peroxidation; assay type: functional, tissue-based
Rattus norvegicus [3] = experiment: Antiinflammatory activity in Sprague-Dawley rat assessed as protection against carrageenan-induced hind paw edema at 20 mg/kg, po administered 1 hr before carrageenan challenge measured after 1 hr; assay type: functional
Method in brief: (§1)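 Adult female albino rats (150–180 g), fasted 18 h, six per group. Aqueous suspension in distilled water given orally at 20 mg/kg 1 h before subplantar injection of 0.1 mL 1% w/v carrageenan into the left hind paw. Vehicle controls got 0.5 mL water; diclofenac sodium 20 mg/kg po was the reference. Paw volume was measured by mercury plethysmometer before injection and hourly for 4 h. Inhibition = (Ec−Et)/Ec, with edema = (Vt−V0)/V0.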

Rattus norvegicus [4] = experiment: Antiinflammatory activity in Sprague-Dawley rat assessed as protection against carrageenan-induced hind paw edema at 20 mg/kg, po administered 1 hr before carrageenan challenge measured after 2 hrs; assay type: functional; method in brief: as §1
Rattus norvegicus [5] = experiment: Antiinflammatory activity in Sprague-Dawley rat assessed as protection against carrageenan-induced hind paw edema at 20 mg/kg, po administered 1 hr before carrageenan challenge measured after 3 hrs; assay type: functional; method in brief: as §1
Mus musculus [6] = experiment: Central analgesic activity in Swiss albino mouse assessed as thermal stimuli reaction time at 20 mg/kg, po after 30 mins by hot plate method; assay type: functional
Method in brief: (§2)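 Swiss mice of both sexes (25–30 g), six per group, on a hot plate held at 53 ± 0.5 °C. Latency was timed to hind-paw licking or jumping, with a 60 s cut-off. It was measured before dosing, then at 15, 30, 60 and 90 min after an oral aqueous suspension at 20 mg/kg. Controls were untreated; oral diclofenac sodium 20 mg/kg was the reference.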

Mus musculus [7] = experiment: Central analgesic activity in Swiss albino mouse assessed as thermal stimuli reaction time at 20 mg/kg, po after 60 mins by hot plate method; assay type: functional; method in brief: as §2
Mus musculus [8] = experiment: Central analgesic activity in Swiss albino mouse assessed as thermal stimuli reaction time at 20 mg/kg, po after 90 mins by hot plate method; assay type: functional; method in brief: as §2
Mus musculus [9] = experiment: Peripheral analgesic activity in Swiss albino mouse assessed as protection against acetic acid-induced writhing response at 20 mg/kg, po administered 30 mins before acetic acid challenge measured after 30 mins relative to control; assay type: functional
Mus musculus [10] = experiment: Peripheral analgesic activity in Swiss albino mouse assessed as protection against acetic acid-induced writhing response at 20 mg/kg, po administered 30 mins before acetic acid challenge measured after 1 hr relative to control; assay type: functional
Mus musculus [11] = experiment: Peripheral analgesic activity in Swiss albino mouse assessed as protection against acetic acid-induced writhing response at 20 mg/kg, po administered 30 mins before acetic acid challenge measured after 2 hrs relative to control; assay type: functional
Mus musculus [12] = experiment: Peripheral analgesic activity in Swiss albino mouse assessed as protection against acetic acid-induced writhing response at 20 mg/kg, po administered 30 mins before acetic acid challenge measured after 3 hrs relative to control; assay type: functional

| Structure (SMILES) | Activity [1] | inhibition [2] | Activity (Brain) | Activity (Kidney) | Activity (Rattus norvegicus [3]) | Activity (Rattus norvegicus [4]) | Activity (Rattus norvegicus [5]) | Activity (Mus musculus [6]) | Activity (Mus musculus [7]) | Activity (Mus musculus [8]) | Activity (Mus musculus [9]) | Activity (Mus musculus [10]) | Activity (Mus musculus [11]) | Activity (Mus musculus [12]) |
| --- | --- | --- | --- | --- | --- | --- | --- | --- | --- | --- | --- | --- | --- | --- |
| Nc1ccc(/C=C2/CCCc3c2nc2nc4s/c(=C\c5cccs5)c(=O)n4c(=O)c2c3-c2ccc(N)cc2)cc1 | 6.36% | 25.9% | Active | Active | – | – | – | – | – | – | – | – | – | – |
| C/C(=N/O)c1sc2nc3nc4c(c(-c5ccc(Cl)cc5)c3c(=O)n2c1C)CCC/C4=C/c1ccc(Cl)cc1 | 7.22% | 48.1% | Active | Active | – | – | – | – | – | – | – | – | – | – |
| COc1ccc(/C=C2\CCCC3=C2Nc2[nH]c(=S)[nH]c(=O)c2C3c2ccc(OC)cc2)cc1 (stereo not given) | 8.18% | 66.7% | Active | Active | 59.5% | 62.4% | 46.5% | 9.84 min | 11.62 min | 11.88 min | 69% | 74% | 75.4% | 58.2% |
| CCSc1nc2nc3c(c(-c4ccc(Cl)cc4)c2c(=O)[nH]1)CCC/C3=C/c1ccc(Cl)cc1 | 5.6% | 37% | Active | Active | – | – | – | – | – | – | – | – | – | – |
| O=c1[nH]c(=S)[nH]c2c1C(c1ccc(Cl)cc1)C1=C(N2)/C(=C/c2ccc(Cl)cc2)CCC1 (stereo not given) | 12.72% | 59.3% | Active | Active | 56.3% | 62% | 40.2% | 9.42 min | 10.41 min | 11.67 min | 60.4% | 69% | 74.3% | 47.3% |
| CN(C)c1ccc(/C=c2\sc3nc4nc5c(c(-c6ccc(Cl)cc6)c4c(=O)n3c2=O)CCC/C5=C/c2ccc(Cl)cc2)cc1 | 7.27% | 37% | Active | Active | – | – | – | – | – | – | – | – | – | – |
| O=c1[nH]c(=S)[nH]c2nc3c(c(-c4ccc(Cl)cc4)c12)CCC/C3=C\c1ccc(Cl)cc1 | 8.33% | 44.4% | Active | Active | – | – | – | – | – | – | – | – | – | – |
| O=C([O-])Cc1ccccc1Nc1c(Cl)cccc1Cl.[Na+] [DICLOFENAC SODIUM] | – | – | – | – | 52.4% | 60.3% | 42% | 10 min | 11.4 min | 13.2 min | 46% | 55.2% | 62% | 39% |
| CC(=O)C(Sc1nc2nc3c(c(-c4ccc(Cl)cc4)c2c(=O)[nH]1)CCC/C3=C/c1ccc(Cl)cc1)C(C)=O | 7.87% | 42.6% | Active | Active | 46.3% | 48.6% | 38.6% | 8.68 min | 9.8 min | 10.4 min | 46% | 54% | 56.6% | 37.3% |
| O=c1/c(=C/c2ccccc2)sc2nc3nc4c(c(-c5ccc(Cl)cc5)c3c(=O)n12)CCC/C4=C/c1ccc(Cl)cc1 | 5.75% | 40.7% | Active | Active | 59.8% | 59.3% | 42.3% | 9.16 min | 10.78 min | 11.08 min | 73.2% | 76% | 77.2% | 60.3% |
| CSC1=Nc2nc3c(c(-c4ccc(Cl)cc4)c2C(N2CCNCC2)N1)CCC/C3=C/c1ccc(Cl)cc1 (stereo not given) | – | – | Active | Active | 43.1% | 52% | 42% | 7.93 min | 10.15 min | 11.5 min | 49.5% | 50% | 49.4% | 30.5% |
| CCSc1nc2nc3c(c(-c4ccc(Cl)cc4)c2c(=O)n1CC)CCC/C3=C/c1ccc(Cl)cc1 | 30.75% | 35.2% | Active | Active | – | – | – | – | – | – | – | – | – | – |
| CCSc1nc2nc3c(c(-c4ccc(Cl)cc4)c2c(=O)n1C)CCC/C3=C/c1ccc(Cl)cc1 | 5.3% | 31.5% | Active | Active | – | – | – | – | – | – | – | – | – | – |
| CC(=O)CSc1nc2nc3c(c(-c4ccc(Cl)cc4)c2c(=O)[nH]1)CCC/C3=C/c1ccc(Cl)cc1 | 8.33% | 35.2% | Active | Active | – | – | – | – | – | – | – | – | – | – |
| COc1ccc(NC2NC(SC)=Nc3nc4c(c(-c5ccc(Cl)cc5)c32)CCC/C4=C/c2ccc(Cl)cc2)cc1 (stereo not given) | – | – | Active | Active | 39.8% | 42.3% | 25.3% | 8.62 min | 9.06 min | 9.22 min | 41.5% | 52% | 49.3% | 37.3% |
| COc1ccc(/C=c2\sc3nc4nc5c(c(-c6ccc(Cl)cc6)c4c(=O)n3c2=O)CCC/C5=C/c2ccc(Cl)cc2)cc1 | 4.54% | 33.3% | Active | Active | – | – | – | – | – | – | – | – | – | – |
| COc1ccc(/C=C/C(=O)c2sc3nc4nc5c(c(-c6ccc(Cl)cc6)c4c(=O)n3c2C)CCC/C5=C/c2ccc(Cl)cc2)cc1 | 5.9% | 22.2% | Active | Active | – | – | – | – | – | – | – | – | – | – |
| CSC1=Nc2nc3c(c(-c4ccc(Cl)cc4)c2C(N2CCOCC2)N1)CCC/C3=C/c1ccc(Cl)cc1 (stereo not given) | – | – | Active | Active | 39.2% | 47.1% | 37.3% | 8.65 min | 10.98 min | 11.12 min | 45.2% | 47% | 45.2% | 27.8% |
| O=C(CSc1nc2nc3c(c(-c4ccc(Cl)cc4)c2c(=O)[nH]1)CCC/C3=C/c1ccc(Cl)cc1)c1ccccc1 | 6.51% | 33.3% | Active | Active | – | – | – | – | – | – | – | – | – | – |
| NNc1nc2nc3c(c(-c4ccc(Cl)cc4)c2c(=O)[nH]1)CCC/C3=C/c1ccc(Cl)cc1 | – | – | Active | Active | – | – | – | – | – | – | – | – | – | – |
| COc1ccc(C2NOc3c2sc2nc4nc5c(c(-c6ccc(Cl)cc6)c4c(=O)n32)CCC/C5=C/c2ccc(Cl)cc2)cc1 (stereo not given) | 7.27% | 24.1% | Active | Active | – | – | – | – | – | – | – | – | – | – |
| Nc1ccc(/C=C2/CCCc3c2nc2nc4sc5c(n4c(=O)c2c3-c2ccc(Cl)cc2)ONC5c2cccs2)cc1 (stereo not given) | 4.64% | 29.6% | Active | Active | – | – | – | – | – | – | – | – | – | – |
| CSc1nc2nc3c(c(-c4ccc(Cl)cc4)c2c(=O)n1C)CCC/C3=C/c1ccc(Cl)cc1 | 4.09% | 31.5% | Active | Active | – | – | – | – | – | – | – | – | – | – |
